# Measurements taken from publication PMC7032195 (Asian Journal of Pharmaceutical Sciences, 2018).
# Like-named read-outs stand apart in the source and are kept apart here.
# Legend:
# [1] = tested on: MCF-7 cells; assay: MTT assay of DTX, RES and their combinations at different mass ratios; assay type: cell-based; details: Homo sapiens
# In short: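 MCF-7 cells seeded at 6000 cells/well 12 h before dosing, then exposed to each test compound alone (0–50.0 or 0–100.0 µg/ml) or as 1:1 combinations (2.5+2.5 to 50+50 µg/ml); DMEM vehicle control. After two days, OD read at 490 nm. Six replicate wells per condition, at least three independent repeats. Combination index calculated for 2:1, 1:1 and 1:2 mass ratios.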
# [2] = Pharmacokinetics after intravenous injection in rats; assay type: in vivo, Sprague-Dawley rats; details: i.v., 10 mg/kg
# In short: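 Male Sprague-Dawley rats (~200 g), n = 3, received ethanol solutions or co-loaded mPEG-PDLA micelles i.v. at 10 mg/kg. Orbital plexus blood was drawn into heparin tubes at 0.083–12 h. Plasma was separated at 5000 rpm for 10 min and stored at −20 °C. Carbamazepine was the internal standard, with methyl tert-butyl ether extraction. UV detection was at 228 or 306 nm. Parameters are mean ± SD.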
# [3] = MCF7, read-out: IC50 in MCF-7 cells
Compound,"IC50 ([1]; MCF7, read-out: IC50 (µg/ml) DTX) [µg/mL]","IC50 [1, 3] [µg/mL]",V ([2]; analyte DTX) [L/kg],"IC50 ([1]; MCF7, read-out: IC50 (µg/ml) RES) [µg/mL]",V ([2]; analyte RES) [L/kg]
"CC(=O)O[C@@]12CO[C@@H]1C[C@H](O)[C@@]1(C)C(=O)[C@H](O)C3=C(C)[C@@H](OC(=O)[C@H](O)[C@@H](NC(=O)OC(C)(C)C)c4ccccc4)C[C@@](O)([C@@H](OC(=O)c4ccccc4)[C@H]21)C3(C)C [DTX, docetaxel]",10.4 ± 0.43,10.4,3.79 ± 0.83,,
"Oc1ccc(/C=C/c2cc(O)cc(O)c2)cc1 [RES, resveratrol]",,23,,23 ± 0.54,3.45 ± 2.93
